pIC50: −log10 of the molar value. Calls of active or inactive are those of the source. The calls are words filed in the database; no cut-off is given here.
Assays:
HeLa = assay: Antiproliferative activity against human HeLa cells after 48 hrs by MTT assay; format: functional, cell-based
MCF7 = assay: Antiproliferative activity against human MCF7 cells after 48 hrs by MTT assay; format: functional, cell-based; settings: MCF7, 48 h
A549 = assay: Antiproliferative activity against human A549 cells after 48 hrs by MTT assay; format: functional, cell-based; settings: A549, 48 h
DU-145 = assay: Antiproliferative activity against human DU145 cells after 48 hrs by MTT assay; format: functional, cell-based; settings: DU-145, 48 h
NIH3T3 = assay: Antiproliferative activity against mouse NIH/3T3 cells after 48 hrs by MTT assay; format: functional, cell-based; settings: NIH3T3, 48 h
[1] = biological target: T1, Topoisomerase I (Bos taurus) (UniProt Q2HPH0); assay: Inhibition of calf thymus DNA topoisomerase 1 at 20 uM using pBR322 DNA as substrate after 30 mins by agarose gel electrophoresis method
T1 sequence (whole entry): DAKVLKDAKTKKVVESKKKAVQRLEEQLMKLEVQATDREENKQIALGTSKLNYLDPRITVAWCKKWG

Calf thymus DNA = assay: Binding affinity to calf thymus double stranded DNA at 5 uM by ostwald viscometer; format: nucleic-acid assay; settings: Bos taurus
DNA [2] = assay: Induction of Escherichia coli pBR322 DNA cleavage at 20 uM incubated in presence of UV-light for 1 hr by agarose gel electrophoresis; format: nucleic-acid assay
Method in brief: (§1)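 pBR322 plasmid DNA was incubated with 20 µM ligand, either in the dark or under UV-light irradiation for 1 h. Products were separated by gel electrophoresis. Irradiated DNA solution alone served as the control.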

DNA [3] = assay: Induction of Escherichia coli pBR322 DNA cleavage at 20 uM incubated in dark condition by agarose gel electrophoresis; format: nucleic-acid assay; method in brief: as §1

Row | Structure (SMILES) | pIC50 (HeLa) | pIC50 (MCF7) | pIC50 (A549) | pIC50 (DU-145) | pIC50 (NIH3T3) | inhibition [1] | Activity (Calf thymus DNA) | Activity (DNA [2]) | Activity (DNA [3])
1 | COc1ccc2c(c1)[nH]c1c(C)nccc12 [HARMINE] | 4.79 | 4.97 | 5.11 | 4.92 |  |  |  |  | 
2 | COc1ccc2[nH]cc(C(c3cc4c([nH]c5ccccc54)c(-c4ccc(C)cc4)n3)c3c[nH]c4ccc(OC)cc34)c2c1 | 4.47 | 4.56 | 4.52 | 4.64 | 4.23 |  |  |  | 
3 | CC[C@@]1(O)C(=O)OCc2c1cc1n(c2=O)Cc2cc3ccccc3nc2-1 |  |  |  |  |  | Active |  |  | 
4 | Cc1[nH]c2ccc([N+](=O)[O-])cc2c1C(c1cc2c([nH]c3ccccc32)c(-c2ccc(F)cc2)n1)c1c(C)[nH]c2ccc([N+](=O)[O-])cc12 | 4.50 | 4.56 | 4.73 | 4.77 | 3.99 |  |  |  | 
5 | COc1cc(-c2nc(C(c3c[nH]c4ccc([N+](=O)[O-])cc34)c3c[nH]c4ccc([N+](=O)[O-])cc34)cc3c2[nH]c2ccccc23)cc(OC)c1OC | 4.85 | 4.79 | 4.77 | 4.93 | 3.89 |  |  |  | 
6 | Cc1ccc(-c2nc(C(c3c[nH]c4ccc([N+](=O)[O-])cc34)c3c[nH]c4ccc([N+](=O)[O-])cc34)cc3c2[nH]c2ccccc23)cc1 | 4.96 | 4.77 | 5.16 | 5.22 | 3.84 |  |  |  | 
7 | COc1cc(-c2nc(C(c3c[nH]c4ccc(F)cc34)c3c[nH]c4ccc(F)cc34)cc3c2[nH]c2ccccc23)cc(OC)c1OC | 4.92 | 4.87 | 4.77 | 5.00 | 3.93 |  |  |  | 
8 | COc1cc(-c2nc(C(c3c(C)[nH]c4ccc([N+](=O)[O-])cc34)c3c(C)[nH]c4ccc([N+](=O)[O-])cc34)cc3c2[nH]c2ccccc23)cc(OC)c1OC | 4.65 | 4.48 | 4.50 | 4.68 | 3.98 |  |  |  | 
9 | COc1cc(-c2nc(C(c3c[nH]c4ccccc34)c3c[nH]c4ccc(C#N)cc34)cc3c2[nH]c2ccccc23)cc(OC)c1OC (stereo not drawn) | 5.01 | 4.93 | 4.71 | 4.72 | 4.24 |  |  |  | 
10 | Cc1ccc(-c2nc(C(c3c[nH]c4ccc(C#N)cc34)c3c[nH]c4ccc(C#N)cc34)cc3c2[nH]c2ccccc23)cc1 | 4.80 | 4.76 | 4.96 | 5.14 | 4.22 |  |  |  | 
11 | COc1ccc(-c2nc(C(c3c[nH]c4ccc(Br)cc34)c3c[nH]c4ccc(Br)cc34)cc3c2[nH]c2ccccc23)cc1 | 4.82 | 4.73 | 5.03 | 5.58 | 4.06 |  |  |  | 
12 | COc1ccc(-c2nc(C(c3c[nH]c4ccccc34)c3c[nH]c4ccc(C#N)cc34)cc3c2[nH]c2ccccc23)cc1 (stereo not drawn) | 4.51 | 4.54 | 4.86 | 4.83 | 3.92 |  |  |  | 
13 | Cc1ccc(-c2nc(C(c3c[nH]c4ccc(F)cc34)c3c[nH]c4ccc(F)cc34)cc3c2[nH]c2ccccc23)cc1 | 4.91 | 4.85 | 4.85 | 5.24 | 4.18 |  |  |  | 
14 | COc1ccc2[nH]cc(C(c3cc4c([nH]c5ccccc54)c(-c4ccc(F)cc4)n3)c3c[nH]c4ccc(OC)cc34)c2c1 | 4.62 | 4.46 | 4.84 | 4.98 | 3.96 |  |  |  | 
15 | COc1ccc(-c2nc(C(c3c[nH]c4ccc([N+](=O)[O-])cc34)c3c[nH]c4ccc([N+](=O)[O-])cc34)cc3c2[nH]c2ccccc23)cc1 | 4.74 | 4.30 | 4.98 | 5.03 | 3.93 |  |  |  | 
16 | COc1ccc(-c2nc(C(c3c[nH]c4ccccc34)c3c[nH]c4ccccc34)cc3c2[nH]c2ccccc23)cc1 | 4.58 | 4.42 | 4.87 | 4.89 | 4.08 |  |  |  | 

Row | Structure (SMILES) | pIC50 (HeLa) | pIC50 (MCF7) | pIC50 (A549) | pIC50 (DU-145) | pIC50 (NIH3T3) | inhibition [1] | Activity (Calf thymus DNA) | Activity (DNA [2]) | Activity (DNA [3])
17 | COc1cc(-c2nc(C(c3c[nH]c4ccc(Br)cc34)c3c[nH]c4ccc(Br)cc34)cc3c2[nH]c2ccccc23)cc(OC)c1OC | 4.80 | 4.48 | 4.66 | 4.83 | 4.19 |  |  |  | 
18 | Fc1ccc(-c2nc(C(c3c[nH]c4ccc(F)cc34)c3c[nH]c4ccc(F)cc34)cc3c2[nH]c2ccccc23)cc1 | 4.74 | 4.70 | 4.73 | 4.80 | 3.94 |  |  |  | 
19 | CC[n+]1c(-c2ccccc2)c2cc(N)ccc2c2ccc(N)cc21 |  |  |  |  |  |  | Active |  | 
20 | N#Cc1ccc2[nH]cc(C(c3cc4c([nH]c5ccccc54)c(-c4ccc(F)cc4)n3)c3c[nH]c4ccccc34)c2c1 (stereo not drawn) | 4.77 | 4.58 | 4.80 | 5.63 | 4.24 |  |  |  | 
21 | COc1ccc(-c2nc(C(c3c[nH]c4ccc(OC)cc34)c3c[nH]c4ccc(OC)cc34)cc3c2[nH]c2ccccc23)cc1 | 4.49 | 4.52 | 4.74 | 4.79 | 3.99 |  |  |  | 
22 | COc1ccc(-c2nc(C(c3c[nH]c4ccc(F)cc34)c3c[nH]c4ccc(F)cc34)cc3c2[nH]c2ccccc23)cc1 | 4.45 | 4.51 | 4.56 | 5.08 | 4.03 |  |  |  | 
23 | CCOc1ccc(-c2nc3cc(-c4nc5cc(N6CCN(C)CC6)ccc5[nH]4)ccc3[nH]2)cc1 |  |  |  |  |  |  | inactive |  | 
24 | COc1cccc2c1C(=O)c1c(O)c3c(c(O)c1C2=O)C[C@@](O)(C(=O)CO)C[C@@H]3O[C@H]1C[C@H](N)[C@H](O)[C@H](C)O1 [DOXORUBICIN] | 5.76 | 5.66 |  | 5.67 |  |  |  |  | 
25 | COc1cc(-c2nc(C(c3c[nH]c4ccccc34)c3c[nH]c4ccccc34)cc3c2[nH]c2ccccc23)cc(OC)c1OC | 4.67 | 4.46 | 4.64 | 4.89 | 4.03 |  |  |  | 
26 | Fc1ccc(-c2nc(C(c3c[nH]c4ccc(Br)cc34)c3c[nH]c4ccc(Br)cc34)cc3c2[nH]c2ccccc23)cc1 | 5.02 | 4.74 | 5.08 | 5.11 | 4.05 |  |  |  | 
27 | Cc1ccc(-c2nc(C(c3c[nH]c4ccccc34)c3c[nH]c4ccccc34)cc3c2[nH]c2ccccc23)cc1 | 4.85 | 4.74 | 5.00 | 4.86 | 4.00 |  |  |  | 
28 | COc1ccc2[nH]cc(C(c3cc4c([nH]c5ccccc54)c(-c4cc(OC)c(OC)c(OC)c4)n3)c3c[nH]c4ccccc34)c2c1 (stereo not drawn) | 4.40 | 4.35 | 4.69 | 4.71 | 4.00 |  |  |  | 
29 | O=[N+]([O-])c1ccc2[nH]cc(C(c3cc4c([nH]c5ccccc54)c(-c4ccc(F)cc4)n3)c3c[nH]c4ccc([N+](=O)[O-])cc34)c2c1 | 4.89 | 4.84 | 5.20 | 5.72 | 4.19 | Active |  | inactive | Not Active
30 | COc1ccc(-c2nc(C(c3c(C)[nH]c4ccc([N+](=O)[O-])cc34)c3c(C)[nH]c4ccc([N+](=O)[O-])cc34)cc3c2[nH]c2ccccc23)cc1 | 4.67 | 4.60 | 4.93 | 4.78 | 3.90 |  |  |  | 
31 | Cc1ccc(-c2nc(C(c3c(C)[nH]c4ccc([N+](=O)[O-])cc34)c3c(C)[nH]c4ccc([N+](=O)[O-])cc34)cc3c2[nH]c2ccccc23)cc1 | 4.55 | 4.64 | 4.68 | 4.82 | 4.28 |  |  |  | 

— ChEMBL document CHEMBL4138165, “Design, synthesis and biological evaluation of new β-carboline-bisindole compounds as DNA binding, photocleavage agents and topoisomerase I inhibitors” (Eur J Med Chem, 2018)
